In ChEMBL document CHEMBL3259694, “Design and synthesis of molecular probes for the determination of the target of the anthelmintic drug praziquantel” (Bioorg Med Chem Lett, 2014):
Values belong to the compound of their own block, whether it stands above or below them. Calls of active or inactive are those of the source. The calls are words filed in the database; no cut-off is given here.

How the values were obtained:
Schistosoma mansoni [1] = assay: Anthelmintic activity against sexually mature Schistosoma mansoni PR-1 adult worm assessed as parasite death by measuring worm contractility at 0.3 uM incubated for overnight measured after 7 days drug wash-out period by stereomicroscopic analysis; assay type: functional, organism-based
Method in brief: (§1)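 Adult male worms exposed in vitro overnight to a range of concentrations, then washed and kept 7 days in drug-free medium. Motility, contraction and survival were scored at day 7. EC50 was taken from dose-response curves of percent worms alive at day 7 against log concentration, as mean and SEM of three replicates, with 95% confidence intervals.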

Schistosoma mansoni [2] = assay: Anthelmintic activity against sexually mature Schistosoma mansoni PR-1 adult worm assessed as parasite death incubated for overnight measured after 7 days drug wash-out period by stereomicroscopic analysis; assay type: functional, organism-based; details: PR-1, 168 h; method in brief: as §1
Schistosoma mansoni [3] = assay: Anthelmintic activity against sexually mature Schistosoma mansoni PR-1 adult worm assessed immediate worm paralysis by stereomicroscopic analysis; assay type: functional, organism-based
Method in brief: (§2)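 Adult male worms were watched for contraction, shortening or paralysis at once on addition of the compound. Worms were then kept overnight in its presence before washout.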

Schistosoma mansoni [4] = assay: Anthelmintic activity against sexually mature Schistosoma mansoni PR-1 adult worm assessed immediate worm contraction by stereomicroscopic analysis; assay type: functional, organism-based; method in brief: as §2
Schistosoma mansoni [5] = assay: Anthelmintic activity against sexually mature Schistosoma mansoni PR-1 adult worm assessed as worm contractility without movement at >40 uM incubated for overnight measured after 7 days drug wash-out period by stereomicroscopic analysis; assay type: functional, organism-based; method in brief: as §1
Schistosoma mansoni [6] = assay: Anthelmintic activity against sexually mature Schistosoma mansoni PR-1 adult worm assessed as worm contractility and little movement at >60 uM incubated for overnight measured after 7 days drug wash-out period by stereomicroscopic analysis; assay type: functional, organism-based; method in brief: as §1
Schistosoma mansoni [7] = assay: Anthelmintic activity against sexually mature Schistosoma mansoni PR-1 adult worm assessed as loosely curled worm with little movement at >100 uM incubated for overnight measured after 7 days drug wash-out period by stereomicroscopic analysis; assay type: functional, organism-based; method in brief: as §1
Schistosoma mansoni [8] = assay: Anthelmintic activity against sexually mature Schistosoma mansoni PR-1 adult worm assessed immediate worm shortening by stereomicroscopic analysis; assay type: functional, organism-based; method in brief: as §2
[9] = Solubility in 1% DMSO at 300 uM; assay type: physicochemical
Schistosoma mansoni [10] = assay: Anthelmintic activity against sexually mature Schistosoma mansoni PR-1 adult worm assessed as parasite death by measuring worm contractility at 1 uM incubated for overnight measured after 7 days drug wash-out period by stereomicroscopic analysis; assay type: functional, organism-based; method in brief: as §1
[11] = Solubility in 1% DMSO at >300 uM; assay type: physicochemical

SMILES: O=C(C1CCCCC1)N1CC(=O)N2CCc3ccccc3[C@@H]2C1 [PRAZIQUANTEL, (R)-]
Activity (Schistosoma mansoni [1]): Active
EC50 (Schistosoma mansoni [2]): 0.5 µM

SMILES: Cc1cc(C)n2c1C=C1C=CC(CCC(=O)N3CC(=O)N4CCc5ccccc5[C@@H]4C3)=[N+]1[B-]2(F)F
Activity (Schistosoma mansoni [3]): inactive
Activity (Schistosoma mansoni [4]): inactive
Activity (Schistosoma mansoni [5]): Active
EC50 (Schistosoma mansoni [2]): 53.3 µM

SMILES: O=C(C1CCCCC1)N1CC(=O)N2CCc3ccccc3[C@H]2C1
Activity (Schistosoma mansoni [6]): Active
EC50 (Schistosoma mansoni [2]): 78.1 µM

solubility [9]: soluble
SMILES: C#CCN(C(=O)c1ccc(C2(C(F)(F)F)N=N2)cc1)c1ccc(C(=O)N2CC(=O)N3CCc4ccccc4[C@@H]3C2)cc1
Activity (Schistosoma mansoni [7]): Active
Activity (Schistosoma mansoni [8]): inactive
Activity (Schistosoma mansoni [4]): inactive
EC50 (Schistosoma mansoni [2]): 132 µM

SMILES: O=C(C1CCCCC1)N1CC(=O)N2CCc3ccccc3C2C1 (racemic) [PRAZIQUANTEL]
Activity (Schistosoma mansoni [10]): Active
EC50 (Schistosoma mansoni [2]): 2.5 µM

solubility [11]: soluble
SMILES: C#CCN(Cc1ccc(C(=O)N2CC(=O)N3CCc4ccccc4[C@@H]3C2)cc1)C(=O)CCCCCNC(=O)CCC1(C)N=N1
EC50 (Schistosoma mansoni [2]): > 300 µM
